The values below come from ChEMBL document CHEMBL1122757, “Angiotensin II: dependence of hormone affinity on the electronegativity of a single side chain” (1984).

For one assay, the species on record is Oryctolagus cuniculus. Put plainly: In vitro biological activity on rabbit aorta strip. In kind it is functional. An outline of the steps: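 Isolated rabbit aorta strips under 2 g tension, adjusted during a 60–90-min equilibration, with bath fluid changed every 10–15 min. Peptides added to the tissue bath, concentrations stated as final bath concentrations. Contractile responses recorded with force-displacement transducers.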

Another assay has as its system Rattus norvegicus. Put plainly: In vivo biological activity on the blood pressure of the anesthetized rat. In kind it is functional.

Each structure is given as a SMILES string.

Consider `CNCC(=O)N[C@@H](CCCN=C(N)N)C(=O)N[C@H](C(=O)N[C@@H](Cc1ccccc1)C(=O)N[C@H](C(=O)N[C@@H](Cc1c[nH]cn1)C(=O)N1CCC[C@H]1C(=O)N[C@@H](Cc1ccccc1)C(=O)O)C(C)C)C(C)C`, for which the figures for the Activity in the assay filed under Oryctolagus cuniculus and with Rattus norvegicus were 9.8% and 8.1%, respectively.
